Measured values published in ChEMBL document CHEMBL4017491, “Phthalazino[1,2-b]quinazolinones as p53 Activators: Cell Cycle Arrest, Apoptotic Response and Bak-Bcl-xl Complex Reorganization in Bladder Cancer Cells” (J Med Chem, 2017).
The source made the active and inactive calls. No cut-off for these calls is given here.

Columns and labels:
T-24 [1] = test: Effect on cell cycle distribution in human T24 cells assessed as late apoptotic cells at 10 uM after 1 hr by Annexin V-FITC/propidium iodide staining based FACS analysis relative to control; assay type: functional
T-24 [2] = test: Downregulation of Bak protein expression in human T24 cells at 10 uM after 24 hrs by Western blot method; assay type: functional, cell-based
Procedure, shortened: (§1)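 T24 cells, 3 × 10^5 per well, grown to 85−95% confluence, then exposed to 0−10 μM for 24 h. Whole-cell extracts in sample buffer run on SDS-polyacrylamide gels and transferred to nitrocellulose. Blots probed with primary antibodies and AP-linked anti-rabbit IgG, detected by ECL. Blots stripped and reprobed for β-actin as loading control.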

Mus musculus [3] = test: Effect on p53 expression in BALB/C nude mouse xenografted with human T24 cells at 6 to 12 mg/kg, ip administered every 2 days for 16 days by immunoblot analysis
T-24 [4] = test: Induction of apoptosis in human T24 cells assessed as early apoptotic cells at 5 uM by Annexin V-FITC/propidium iodide based flow cytometric analysis (reference value: 1.79%); assay type: functional
T-24 [5] = test: Induction of apoptosis in human T24 cells assessed as live cells at 5 uM by Annexin V-FITC/propidium iodide based flow cytometric analysis (reference value: 89.5%); assay type: functional
Mus musculus [6] = test: Down regulation of Bak expression in BALB/C nude mouse xenografted with human T24 cells at 6 to 12 mg/kg, ip administered every 2 days for 16 days by immunoblot analysis
T-24 [7] = test: Effect on cell cycle distribution in human T24 cells assessed as live cells at 10 uM after 1 hr by Annexin V-FITC/propidium iodide staining based FACS analysis (reference value: 98.3%); assay type: functional
T-24 [8] = test: Induction of apoptosis in human T24 cells assessed as apoptotic inducing factor translocation from mitochondria to nucleus at 1 to 10 uM after 48 hrs by Hoechst 33258 staining based fluorescence confocal microscopic analysis; assay type: functional, cell-based
Procedure, shortened: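 T24 cells on glass slides, treated for 48 h. Fixed in 4% paraformaldehyde, permeabilised with 1% Triton X-100, nuclei stained with Hoechst 33258 (final 0.5 μg/mL). Imaged by confocal fluorescence microscopy.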

[9] = biological target: Cellular tumor antigen p53 (Homo sapiens) (UniProt P04637); test: Activation of p53 in human T24 cells assessed as increase in cyclinE-CDK2 complex formation up to 10 uM after 24 hrs by Western blot analysis; assay type: cell-based; procedure, shortened: as §1
J82 [10] = test: Cell cycle arrest in human J82 cells assessed as accumulation at G2 phase at 10 uM after 48 hrs by propidium iodide staining based FACS analysis (reference value: 10.92 %); assay type: functional
Procedure, shortened: (§2)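 Cells treated with 1−10 μM for 48 h, trypsinized, and fixed in 70% ethanol. Stained with 50 μg/mL propidium iodide and phase distribution analyzed by flow cytometry. Mean ± SD from three independent measurements.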

DU-145 = test: Antiproliferative activity against human DU145 cells harboring p53 mutant by MTT assay; assay type: functional, cell-based
Procedure, shortened: (§3)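 Cell lines cultured in RPMI 1640 with 10% FBS. Viability read by MTT (5 mg/mL, 4 h at 37 °C), with formazan dissolved in DMSO and absorbance taken at 490 nm. Viability (%) = A490 treated / A490 control × 100. IC50 taken from dose-response curves, from three independent experiments each run in triplicate.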

J82 [11] = test: Cell cycle arrest in human J82 cells assessed as accumulation at G1 phase at 5 uM after 48 hrs by propidium iodide staining based FACS analysis (reference value: 42.29 %); assay type: functional; procedure, shortened: as §2
T-24 [12] = test: Effect on cell cycle distribution in human T24 cells assessed as late apoptotic cells at 5 uM after 1 hr by Annexin V-FITC/propidium iodide staining based FACS analysis relative to control; assay type: functional
T-24 [13] = test: Effect on light absorption in human T24 cells up to 10 uM after 1 hr at 490 nanometer; assay type: functional, cell-based
Procedure, shortened: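 T24 cells treated at 1−10 μM for 1 h, then absorbance read at 490 nm to check for interference with the MTT read-out.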

PC-3 = test: Antiproliferative activity against p53 null human PC3 cells by MTT assay; assay type: functional, cell-based; procedure, shortened: as §3
[14] = biological target: Cellular tumor antigen p53 (Homo sapiens) (UniProt P04637); test: Induction of phospho-p53 accumulation in mitochondria of human T24 cells up to 10 uM after 24 hrs by Western blot method
J82 [15] = test: Cell cycle arrest in human J82 cells assessed as accumulation at S phase at 10 uM after 48 hrs by propidium iodide staining based FACS analysis (reference value: 46.79 %); assay type: functional; procedure, shortened: as §2
T-24 [16] = test: Induction of apoptosis in human T24 cells by Annexin V-FITC/propidium iodide based flow cytometric analysis; assay type: functional, cell-based
T-24 [17] = test: Antitumor activity against human T24 cells xenografted in BALB/C nude mouse assessed as tumor growth inhibition at 6 mg/kg, ip administered every 2 days for 16 days relative to control; assay type: functional; details: T-24, ip, read-out: TGI
T-24 [18] = test: Effect on Bcl-2 expression in human T24 cells up to 10 uM after 24 hrs by Western blot analysis; assay type: functional, cell-based; procedure, shortened: as §1
T-24 [19] = test: Induction of apoptosis in human T24 cells assessed as necrotic cells at 5 uM by Annexin V-FITC/propidium iodide based flow cytometric analysis (reference value: 8.53%); assay type: functional
T-24 [20] = test: Cell cycle arrest in human T24 cells assessed as accumulation at S/G2 phase at 1 to 10 uM after 48 hrs by propidium iodide staining based FACS analysis; assay type: functional; procedure, shortened: as §2
LNCaP = test: Antiproliferative activity against human LNCAP cells harboring wild type p53 by MTT assay; assay type: functional, cell-based; procedure, shortened: as §3
T-24 [21] = test: Effect on Bcl-xl protein expression in human T24 cells at 1 to 10 uM after 24 hrs by Western bot method; assay type: functional, cell-based; procedure, shortened: as §1
T-24 [22] = test: Induction of apoptosis in human T24 cells assessed as live cells at 10 uM by Annexin V-FITC/propidium iodide based flow cytometric analysis (reference value: 89.5%); assay type: functional
T-24 [23] = test: Induction of apoptosis in human T24 cells assessed as late apoptotic cells at 1 uM by Annexin V-FITC/propidium iodide based flow cytometric analysis (reference value: 0.193%); assay type: functional
T-24 [24] = test: Induction of apoptosis in human T24 cells assessed as increase in bim level up to 10 uM after 24 hrs by Western blot analysis; assay type: functional, cell-based
Procedure, shortened: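 T24 cells (3 × 10^5 per well) grown to 85–95% confluence, then exposed 24 h to 0–10 μM. Whole-cell extracts run on SDS-PAGE and blotted to nitrocellulose. Probed with the indicated antibodies and AP-linked anti-rabbit IgG, with ECL detection. Blots stripped and reprobed for β-actin as loading control.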

T-24 [25] = test: Effect on cell cycle distribution in human T24 cells assessed as live cells at 1 uM after 1 hr by Annexin V-FITC/propidium iodide staining based FACS analysis (reference value: 98.3%); assay type: functional
T-24 [26] = test: Induction of apoptosis in human T24 cells assessed as late apoptotic cells at 5 uM by Annexin V-FITC/propidium iodide based flow cytometric analysis (reference value: 0.193%); assay type: functional

Chain of Cellular tumor antigen p53 (Homo sapiens) (P04637 whole entry, looked up): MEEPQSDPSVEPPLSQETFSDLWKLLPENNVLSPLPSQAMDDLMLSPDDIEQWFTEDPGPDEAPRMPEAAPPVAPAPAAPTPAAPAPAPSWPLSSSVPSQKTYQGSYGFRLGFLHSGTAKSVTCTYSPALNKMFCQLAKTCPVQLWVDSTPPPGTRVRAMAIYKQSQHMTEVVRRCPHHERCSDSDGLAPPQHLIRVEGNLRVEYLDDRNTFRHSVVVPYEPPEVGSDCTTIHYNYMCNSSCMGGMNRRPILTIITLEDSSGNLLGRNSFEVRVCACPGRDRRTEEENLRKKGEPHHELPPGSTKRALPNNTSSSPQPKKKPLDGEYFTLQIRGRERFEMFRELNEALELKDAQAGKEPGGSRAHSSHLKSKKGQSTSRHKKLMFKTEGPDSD

Question: Which results are given for `CN(C)CCNc1nn2c(=O)c3cc(Br)ccc3nc2c2ccccc12`?
Answer: Activity (T-24 [1]): 0%; Activity (T-24 [2]): Active; Activity (Mus musculus [3]): inactive; Activity (T-24 [4]): 26.4%; Activity (T-24 [5]): 62.8%; Activity (Mus musculus [6]): Active; Activity (T-24 [7]): 86.6%; Activity (T-24 [8]): Active; Activity [9]: Active; Activity (J82 [10]): 23.67%; Activity (DU-145): inactive; Activity (J82 [11]): 17.78%; Activity (T-24 [12]): 0%; Activity (T-24 [13]): inactive; Activity (PC-3): inactive; Activity [14]: Active; Activity (J82 [15]): 64.2%; Activity (T-24 [16]): Dose-dependent effect; inhibition in vivo at 6 mg/kg (T-24 [17]): 44.8%; Activity (T-24 [18]): inactive; Activity (T-24 [19]): 0.661%; Activity (T-24 [20]): Active; Activity (LNCaP): Active; Activity (T-24 [21]): inactive; Activity (T-24 [22]): 21.8%; Activity (T-24 [23]): 5.29%; Activity (T-24 [24]): Active; Activity (T-24 [25]): 93.5%; Activity (T-24 [26]): 10.2%
